Screening results deposited in PubChem BioAssay by several laboratories.
Tb hexokinase = blocks Trypanosoma brucei hexokinase 1 activity. recombinant TbHK1, G6PDH-coupled NADH A340. inhibition, % at 10 µM. 0.11% of 220,000 active. AID 1430;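 active = inhibition of 50% or more in the single-dose primary screen; inactive = inhibition below 50%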
G6PDH CS = counter-screen for G6PDH assay hits: L. mesenteroides G6PDH inhibition. inhibition, % at 5 µM. AID 1020. 0.12% of 200,000 active. Purified L. mesenteroides G6PDH, diaphorase/resazurin coupled fluorescence, 45 min; in the data active = inhibition above about 50%
Diaph inh CS = inhibits diaphorase or chemically oxidizes, flagging diaphorase assay artifacts | AID 1217 | 0.69% of 190,000 active | diaphorase resazurin-to-resorufin fluorescence, NADH, 16 min; bacterial (C. kluyveri) enzyme, not human | inhibition, % at 20 µM;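 active = primary screen inhibition at 20 µM above a set limit, cut at about 50% in these data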;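 note: plate controls were DMSO with full reaction for no effect and wells lacking NADH for full effect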
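Assay system: diaphorase enzyme from Clostridium kluyveri; Input: enzyme working solution with 0.14 U/mL diaphorase; Timing: 16 min at room temperature; Technique: resorufin fluorescence, excitation 544 nm, emission 590 nm; Benchmarks: positive control minus NADH, DMSO neutral control.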
PMI activator = increases human mannose-6-phosphate isomerase activity; purified human PMI, coupled resazurin fluorescence, 20 min; active compounds read high; 1 = vehicle control, 0 substrate-free wells; activation factor at 20 µM; 0.005% of 190,000 active; AID 1214;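 active = activation factor of 2 or more at 20 µM, relative to plate controls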
Target sequence (P34949 whole entry, looked up): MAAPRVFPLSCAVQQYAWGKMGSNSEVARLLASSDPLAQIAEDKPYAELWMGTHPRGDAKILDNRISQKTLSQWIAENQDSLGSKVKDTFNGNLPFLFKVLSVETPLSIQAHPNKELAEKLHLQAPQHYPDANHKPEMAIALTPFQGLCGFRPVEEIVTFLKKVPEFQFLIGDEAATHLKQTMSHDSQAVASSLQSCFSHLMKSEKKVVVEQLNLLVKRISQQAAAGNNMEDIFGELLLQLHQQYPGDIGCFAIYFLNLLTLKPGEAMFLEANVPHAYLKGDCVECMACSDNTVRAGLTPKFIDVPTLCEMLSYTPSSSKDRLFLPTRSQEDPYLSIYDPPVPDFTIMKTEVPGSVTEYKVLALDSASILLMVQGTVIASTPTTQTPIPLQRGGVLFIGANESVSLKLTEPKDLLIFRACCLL
Diaphorase act = diaphorase activation or chemical reduction counter-screen. Diaphorase/resazurin coupled assay, resorufin fluorescence, 16 min; active compounds read high; 1 = vehicle wells, 0 = NADH-free wells. activation factor at 20 µM. 0.005% of 190,000 active;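 active = diaphorase activity raised at least twofold by the compound at 20 µM; inactive = activation factor below 2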
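Material: bacterial diaphorase enzyme (C. kluyveri); amount: enzyme 0.07 U/mL final; reagent: NADH substrate 0.114 mM plus resazurin dye 0.1 mM, final; doses: single compound dose of 20 µM, 1% DMSO final; timing: 16 min enzyme reaction, ambient temperature; measured by: fluorescence of resorufin, 544 nm excitation, 590 nm emission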
PMI act hi M6P = increases human PMI activity with near-saturating mannose 6-phosphate. P34949. coupled PMI enzyme assay, resazurin fluorescence, 20 min; active compounds read high; 1 = untreated enzyme, 0 = substrate-free blank. activation factor at 20 µM. 0.34% of 190,000 active;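 active = activation factor of 2 or more at 20 µM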
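Test system: Human PMI in coupled enzyme assay | Input: 15 ng/mL PMI | Medium: HEPES-buffered pH 7.4 with magnesium and detergent | Compound: One concentration, 20 µM, in 1% DMSO | Incubation: Enzyme reaction with compound 20 min at room temperature | Detection: Diaphorase-driven resazurin-to-resorufin fluorescence, excitation 544, emission 590 nm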
* marks the source's active call; other numbers are inactive results; nt = no result shown. An excerpt weighted towards active compounds, which were near 1.1% of everything screened.

SMILES | Tb hexokinase | G6PDH CS | Diaph inh CS | PMI activator | Diaphorase act | PMI act hi M6P
C#CCSc1nnnn1-c1cccc(Cl)c1 | -6 | nt | nt | nt | nt | nt
Nc1c(C(=O)NCc2ccco2)sc2nc3c(cc12)C(=O)CCC3 | -4 | -41 | 53* | 1 | 0.5 | 1.2
Cc1cc(-c2nc3c4c5c(sc4[nH]c(=O)n3n2)CCC5)c(C)o1 | 17 | -5 | 57* | 1.2 | 0.4 | 1.3
Cc1cc(C)c(S(=O)(=O)Nc2cc(SCC(=O)O)c(O)c3ccccc23)cc1C | 1 | 35 | 49 | 1 | 0.5 | 0.8
CC(C)[C@H](NC(=O)NCc1ccc(F)cc1)C(=O)O | 2 | nt | nt | nt | nt | nt
N#Cc1ccccc1NC(=O)CSc1ccc([N+](=O)[O-])cn1 | -10 | 1 | 7 | 1.8 | 0.9 | 2.6*
Cc1ccc(-c2[nH]c(=S)[nH]c(=O)c2C#N)cc1 | -35 | 10 | 78* | 1.1 | 0.2 | 1.1
COc1cc2c(c(OC)c1OC)CCc1cnoc1-2 | -8 | nt | nt | nt | nt | nt
FC(F)(F)c1ccc(C2NCCc3sccc32)cc1 (configuration not stated) | -3 | 13 | -9 | 1 | 1.1 | 1
Cn1c(=O)c2c(nc(CN3CCc4ccccc4C3)n2CCCO)n(C)c1=O | -16 | 3 | 3 | 1.8 | 1 | 2.2*
O=C(N/N=C/c1ccc(OC(F)F)cc1OC(F)F)c1cccc(S(=O)(=O)N2CCOCC2)c1 | -8 | 1 | 16 | 1 | 0.8 | 1
COc1cc(/C=C2\CC/C(=C\c3cc(OC)c(O)c(OC)c3)C2=O)cc(OC)c1O | -10 | 56* | 71* | 0.4 | 0.3 | 0.3
Cc1ccc(S(=O)(=O)N2CCOCC(=O)NCCOCCNC(=O)COCC2)cc1 | 1 | -1 | 8 | 1.1 | 0.9 | 1
Cn1cnc(S(=O)(=O)Nc2cc(-c3ccc(Cl)cc3)nn2C)c1 | 2 | nt | nt | nt | nt | nt
Cc1ccccc1NC(=O)c1snc2c(=O)[nH]cnc12 | -7 | 2 | 4 | 1 | 1 | 1
CCC(C)n1c(C)nc2c(c1=O)c1nc3ccccc3nc1n2CCC1=CCCCC1 (configuration not stated) | 0 | -1 | 64* | 1 | 0.4 | 1
CCCCn1c2nc3ccccc3nc2c2c(=O)n(C(C)CC)cnc21 (configuration not stated) | -16 | 5 | 26 | 1 | 0.7 | 0.5
COC1=C(c2ccccc2)C(=O)c2ccccc2C1=O | -2 | 46 | 8 | 2* | 0.9 | 1.6
O=c1c2[nH]c3cccc(Cl)c3c2ncn1Cc1ccco1 | -46 | nt | nt | nt | nt | nt
[O-][N+]1=c2ccc(Nc3ccccc3)cc2=NC12CCCCC2 | -21 | 48 | 72* | 0.2 | 0.3 | 0.3
C/C(=N\Nc1cccc(Cl)c1)c1ccncc1 | -11 | 0 | 0 | 1.8 | 1 | 2.3*
Cc1ccc2c(c1)N/C(=C(\C=C(/Cl)[N+](=O)[O-])[N+](=O)[O-])N2 | -8 | 26 | 75* | 1.1 | 0.3 | 0.9
Cc1ccc(/C=N/Nc2ccc(Cl)nn2)cc1 | -19 | nt | nt | nt | nt | nt
Cc1nc(NCCOc2ccccc2)sc1C(=O)Nc1ccccc1 | 6 | nt | nt | nt | nt | nt
Cc1ccc(S(=O)(=O)Nc2ccc(O)c3ncccc23)cc1 | 2 | 50* | 57* | 0.6 | 0.4 | 0.7
SMILES | Tb hexokinase | G6PDH CS | Diaph inh CS | PMI activator | Diaphorase act | PMI act hi M6P
O=c1cc(O)c2sc(Nc3cccc(C(F)(F)F)c3)nc2[nH]1 | -1 | 16 | 66* | 0.5 | 0.3 | 0.5
Cn1cc(/C=N/Nc2ccccc2)c2ccccc21 | -1 | 11 | 18 | 1.6 | 0.8 | 2.5*
O=c1[nH]c(C(Cl)Cl)nc2sc3c(c12)CCN(Cc1ccccc1)C3 | -1 | 0 | 18 | 1.8 | 0.8 | 2.6*
O=C1CCCC/C1=N\Nc1ccc(OCc2ccccc2)cc1 | 2 | -3 | 4 | 1.7 | 1 | 2.5*
CCOC1=C/C(=C/c2c(N)n3nc(-c4ccccc4)sc3nc2=O)C=CC1=O | -18 | 15 | 69* | 0.8 | 0.3 | 0.7
CC(=O)N(\C=C/C=C/C=C1\Sc2ccccc2C1=O)c1ccccc1 | -1 | 3 | 53* | 0.7 | 0.5 | 0.6
Cc1cc(C)c(S(=O)(=O)/N=C2/C=C(SCC(=O)O)C(=O)c3ccccc32)cc1C | 4 | 51* | 29 | 1.2 | 0.7 | 1.3
COc1ccc(NC(=O)C2CC(c3cc(OC)c(OC)c(OC)c3)=NO2)cc1OC (configuration not stated) | 3 | 3 | 14 | 0.9 | 0.9 | 1
Cc1c(/C=N\NC(=O)c2ccc(F)cc2)cnn1C | 1 | 4 | 4 | 0.9 | 1 | 0.9
CCOC(=O)c1c2ccc(OCC(=O)NN)cc2n2ccccc12 | 0 | 43 | 64* | 0.2 | 0.4 | 0.2
CCCC1=NN2C(=N)/C(=C\c3cc(C)n(Cc4ccccc4)c3C)C(=O)N=C2S1 | -17 | nt | nt | nt | nt | nt
COc1cc(C(=O)NNC(=S)NC(=O)c2ccc(Cl)cc2)cc(OC)c1OC | -12 | 5 | 61* | 1 | 0.4 | 1.1
Cc1ccc(NC(=O)c2ccc3ncsc3c2)cc1S(=O)(=O)N(C)C | -8 | nt | nt | nt | nt | nt
Oc1ccc(/C=N/N2CCOCC2)c(O)c1O | -5 | 52* | 69* | 0.3 | 0.3 | 0.3
CCOC(=O)c1ccc(NC(=O)CSc2n[nH]c(-c3ccncc3)n2)cc1 | 2 | -24 | 51* | 0.9 | 0.5 | 1
CCN(CC)c1ccc(NC2CC(=O)N(CCc3ccc(OC)cc3)C2=O)cc1 (configuration not stated) | -1 | nt | nt | nt | nt | nt
Cc1ccc(NC(=O)CN2CCCCCC2)cc1[N+](=O)[O-] | -11 | 8 | 5 | 1.1 | 1 | 1
O=C(Cc1ccccc1)NC(Nc1cccc2ccccc12)C(Cl)(Cl)Cl (configuration not stated) | 0 | 4 | 69* | 0.9 | 0.3 | 0.8
O=C(COC(=O)/C=C/c1ccccc1)NCc1ccccc1Cl | -1 | -1 | 9 | 1 | 0.9 | 1
CCOC(=O)C1(C)/C(=N/Nc2ccc(Cl)cc2)C(=O)C(=O)N1c1ccccc1 (configuration not stated) | -4 | -8 | 12 | 1.6 | 0.9 | 2.2*
Nn1c(SCc2ccccc2F)nnc1-c1ccccn1 | -3 | nt | nt | nt | nt | nt
CCN(CC)c1ccc(/C=N/NC(=O)c2ccc([N+](=O)[O-])cc2)cc1 | -8 | 9 | -15 | 1 | 1.2 | 1.1
CC(Oc1ccc(Br)cc1)c1nc2c3ccccc3nc(=S)n2[nH]1 (configuration not stated) | -4 | 4 | 85* | 1 | 0.1 | 0.9
COc1cc(C2Nc3ccc4ncccc4c3C3=C2C(=O)CCC3)cc(OC)c1O (configuration not stated) | -14 | 50* | 44 | 0.5 | 0.6 | 0.6
O=C(COc1cccnc1[N+](=O)[O-])Nc1cc(S(=O)(=O)N2CCCCC2)ccc1Cl | -3 | nt | nt | nt | nt | nt
COC(=O)c1cc(-c2ccc(Cl)cc2Cl)n[nH]1 | 6 | 1 | 14 | 0.9 | 0.9 | 0.9
